Reference: ChEMBL document CHEMBL4673250, “Analogs of nitrofuran antibiotics are potent GroEL/ES inhibitor pro-drugs” (Bioorg Med Chem, 2020)
The source made the active and inactive calls. The rule behind the calls is not given here.

Experiments:
[1] = test system: Escherichia coli; assay: Antibacterial activity against Escherichia coli harbouring NfsA and NfsB mutant assessed as reduction in bacterial growth measured for 12 day serial passage incubated for 24 hrs by serial dilution method; type: functional, organism-based
Method in brief: (§1)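 NEB 5-alpha E. coli (DH5α derivative); 12-day liquid-culture serial passage. Dilute culture (OD600 = 0.01) grown 24 h with inhibitors in dose-response, in duplicate. EC50 taken from OD600 readings. Each day, bacteria were sub-cultured from the well with the highest inhibitor concentration still reaching OD600 > 0.2. Resistant strains were retested in a follow-up 24 h proliferation assay after 4×12 h passages without inhibitor, and were cross-tested against the other inhibitors.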

[2] = biological target: T1, E. coli GroEL/ES (Escherichia coli, UniProt P0A6F5); assay: Inhibition of Escherichia coli GroEL/ES-mediated refolding of the denatured malate dehydrogenase in presence of Escherichia coli type 1 NfsB nitroreductase; type: protein-complex assay
T1 sequence (P0A6F5 whole entry, looked up): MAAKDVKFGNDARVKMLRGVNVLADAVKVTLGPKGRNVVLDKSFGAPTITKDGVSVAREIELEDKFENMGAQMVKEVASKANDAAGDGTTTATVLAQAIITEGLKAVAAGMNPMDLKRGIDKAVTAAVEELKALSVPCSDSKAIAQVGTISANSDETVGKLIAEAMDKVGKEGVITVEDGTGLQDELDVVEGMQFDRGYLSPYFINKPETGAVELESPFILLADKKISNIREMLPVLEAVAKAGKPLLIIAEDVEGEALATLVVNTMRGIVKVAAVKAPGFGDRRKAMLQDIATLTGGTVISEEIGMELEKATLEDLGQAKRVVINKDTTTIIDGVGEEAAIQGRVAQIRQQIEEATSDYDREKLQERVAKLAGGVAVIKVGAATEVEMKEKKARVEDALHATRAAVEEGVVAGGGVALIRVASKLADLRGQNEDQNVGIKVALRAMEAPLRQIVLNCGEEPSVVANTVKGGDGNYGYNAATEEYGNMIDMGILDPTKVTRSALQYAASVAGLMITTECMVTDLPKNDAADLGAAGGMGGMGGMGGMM
Method in brief: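 GroEL/ES-dMDH refolding with 10 µg/mL E. coli NfsB added to the initial GroEL/ES-dMDH mix. After compound stamping, NADH (2.4 mM stock) is added and the mix is incubated 10 min at 37°C to bioactivate nitrofurans. Compounds during the refolding cycle span 83 µM to 38 nM (3-fold series).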

[3] = Cytotoxicity against human FHs74Int cells assessed as reduction in cell viability incubated for 48 hrs by alamar blue assay; type: cell-based
Method in brief: (§2)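 Alamar Blue viability: cells grown to ~80–90% confluency, seeded 1,500 per well and cultured 24 h without compound, then compound added for a further 48 h; resazurin reagent added and fluorescence monitored over time.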

[4] = biological target: T1, E. coli GroEL/ES; assay: Inhibition of Escherichia coli GroEL/ES-mediated refolding of the denatured malate dehydrogenase; type: protein-complex assay
Method in brief: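 E. coli GroEL/ES-mediated refolding of denatured MDH as the reporter enzyme. IC50 values are averages from at least four replicates. […] GroEL tetradecamer is present at 50 nM during the refolding cycle. DMSO serves as the negative control.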

[5] = test system: Escherichia coli; assay: Antibacterial activity against 5-chloro-N-[(5-nitro-2-furyl)methyleneamino]thiophene-2-carboxamide-resistant Escherichia coli assessed as reduction in bacterial growth measured for 12 day serial passage incubated for 24 hrs by serial dilution method; type: functional, organism-based; method in brief: as §1
[6] = test system: Klebsiella pneumoniae; assay: Antibacterial activity against Klebsiella pneumoniae ATCC 13883 assessed as reduction in bacterial growth by serial dilution method; type: functional, organism-based
[7] = test system: Enterobacter cloacae; assay: Antibacterial activity against Enterobacter cloacae ATCC 13047 assessed as reduction in bacterial growth by serial dilution method; type: functional, organism-based
[8] = test system: Escherichia coli; assay: Antibacterial activity against Nifuroxazide-resistant Escherichia coli assessed as reduction in bacterial growth measured for 12 day serial passage incubated for 24 hrs by serial dilution method; type: functional, organism-based; method in brief: as §1
[9] = test system: Enterococcus faecium; assay: Antibacterial activity against Enterococcus faecium ATCC 19434 assessed as reduction in bacterial growth by serial dilution method; type: functional, organism-based
[10] = test system: Escherichia coli; assay: Antibacterial activity against Escherichia coli assessed as reduction in bacterial growth measured for 12 day serial passage incubated for 24 hrs by serial dilution method; type: functional, organism-based; method in brief: as §1
[11] = test system: Escherichia coli; assay: Antibacterial activity against Nitrofurantoin-resistant Escherichia coli assessed as reduction in bacterial growth measured for 12 day serial passage incubated for 24 hrs by serial dilution method; type: functional, organism-based; method in brief: as §1
[12] = test system: Pseudomonas aeruginosa; assay: Antibacterial activity against Pseudomonas aeruginosa ATCC 10145 assessed as reduction in bacterial growth by serial dilution method; type: functional, organism-based
[13] = test system: Escherichia coli; assay: Antibacterial activity against Escherichia coli assessed as reduction in bacterial growth by serial dilution method; type: functional, organism-based
Method in brief: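 Liquid-culture proliferation in media supplemented with physiological free calcium and magnesium; cultures started at OD600 = 0.01, exposed to 8-point 3-fold dilution series (100 μM to 46 nM), grown to mid-log phase (OD600 ~0.4–0.6), then final OD600 read. E. coli strain NEB 5-alpha (DH5α derivative).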

[14] = test system: FHC; assay: Cytotoxicity against human FHC cells assessed as reduction in cell viability incubated for 48 hrs by alamar blue assay; type: cell-based; method in brief: as §2
[15] = test system: Staphylococcus aureus; assay: Antibacterial activity against Staphylococcus aureus ATCC 25923 assessed as reduction in bacterial growth by serial dilution method; type: functional, organism-based
[16] = test system: Acinetobacter baumannii; assay: Antibacterial activity against Acinetobacter baumannii ATCC 19606 assessed as reduction in bacterial growth by serial dilution method; type: functional, organism-based; conditions: ATCC 19606 = CIP 70.34 = JCM 6841
[17] = Selectivity index, ratio of CC50 for human FHs 74 cells to EC50 for Escherichia coli; type: toxicity; conditions: read-out: Ratio CC50/EC50
[18] = Selectivity index, ratio of CC50 for human FHC cells to EC50 for Escherichia coli; type: toxicity; conditions: read-out: Ratio CC50/EC50

Structure (SMILES) | Activity [1] | IC50 [2] | CC50 [3] | IC50 [4] | Activity [5] | EC50 [6] | EC50 [7] | Activity [8] | EC50 [9] | EC50 [10] | Activity [11] | EC50 [12] | EC50 [13] | CC50 [14] | EC50 [15] | EC50 [16] | selectivity ratio [17] | selectivity ratio [18]
O=C1CN(/N=C/c2ccc([N+](=O)[O-])o2)C(=O)N1 [NITROFURANTOIN] | inactive | 84 µM | > 100 µM | > 100 µM | inactive | 40 µM | 36 µM | inactive | 38 µM | 20 µM | inactive | > 100 µM | 0.69 µM | > 100 µM | 27 µM | > 100 µM | – | –
O=C(N/N=C/c1ccc([N+](=O)[O-])o1)c1ccccc1 | – | 12 µM | 94 µM | > 100 µM | – | 36 µM | > 100 µM | – | 31 µM | – | – | > 100 µM | 2.1 µM | > 100 µM | 10 µM | > 100 µM | 45 | > 48
O=C(N/N=C/c1ccc([N+](=O)[O-])o1)c1ccc(Cl)s1 | inactive | 3.2 µM | 85 µM | 88 µM | inactive | 19 µM | 49 µM | Active | 12 µM | 20 µM | Active | > 100 µM | 0.45 µM | 53 µM | 3 µM | 72 µM | 190 | 119
O=C(N/N=C/c1ccc([N+](=O)[O-])o1)c1ccc(O)cc1 [NIFUROXAZIDE] | inactive | 19 µM | 79 µM | > 100 µM | Active | 37 µM | 54 µM | Active | 8.1 µM | 20 µM | Active | > 100 µM | 0.87 µM | 61 µM | 16 µM | > 100 µM | 91 | 70
O=C(N/N=C/c1ccc([N+](=O)[O-])o1)c1cccs1 | – | 7.7 µM | 71 µM | > 100 µM | – | 16 µM | 40 µM | – | 24 µM | – | – | > 100 µM | 0.42 µM | 83 µM | 7.1 µM | 82 µM | 168 | 198
O=[N+]([O-])c1ccc(O)c2ncccc12 [NITROXOLINE] | – | – | – | – | – | 2.8 µM | 6.6 µM | – | 18 µM | – | – | 99 µM | 4 µM | – | 9.5 µM | 2.5 µM | – | –
COc1ccc(C(=O)N/N=C/c2ccc([N+](=O)[O-])o2)cc1 | – | 10 µM | 75 µM | 69 µM | – | > 100 µM | > 100 µM | – | 22 µM | – | – | > 100 µM | 1.9 µM | > 100 µM | 8.1 µM | > 100 µM | 40 | –
CN(C)c1ccc(C(=O)N/N=C/c2ccc([N+](=O)[O-])o2)cc1 | – | 12 µM | 93 µM | 26 µM | – | > 100 µM | > 100 µM | – | > 100 µM | – | – | > 100 µM | 10 µM | > 100 µM | 34 µM | > 100 µM | 9.3 | > 10
O=C(N/N=C/c1ccc([N+](=O)[O-])o1)c1ccncc1 | – | 23 µM | 90 µM | > 100 µM | – | 42 µM | 73 µM | – | 13 µM | – | – | > 100 µM | 2.4 µM | 61 µM | 9.5 µM | 54 µM | 38 | 26
